Experimental data reported in ChEMBL document CHEMBL4825680, “Structure-based discovery of potent and selective small-molecule inhibitors targeting signal transducer and activator of transcription 3 (STAT3)” (Eur J Med Chem, 2021).
The source made the active and inactive calls. The calls are words filed in the database; no cut-off is given here.

Key:
[1] = Metabolic stability in human liver microsomes assessed as clearance at 0.1 uM preincubated for 10 mins followed by NADPH addition and measured upto 60 mins by LC-MS/MS analysis; format: ADME, Microsome; details: 1 h, time <=70 min
Summary of the method: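 Microsomes at 0.33 mg/mL in 0.1 M Tris pH 7.4 with 5 mM MgCl2; compound final 0.1 μM (0.01% DMSO, 0.005% BSA). Preincubated 10 min at 37 °C, then started with 1 mM NADPH. Sampled at 0, 7, 17, 30 and 60 min and quenched with cold methanol. Centrifuged, then analysed by LC-MS/MS.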

[2] = Cmax in Sprague-Dawley rat at 10 mg/kg, po measured up to 24 hrs by LC-MS/MS analysis; format: ADME, organism-based; parameters: route oral, dose 10 mg/kg, time <=24; details: in vivo
Summary of the method: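 Male SD rats given a single oral dose of 10 mg/kg in DMSO/0.5% HPMC (5/95, v/v). Blood was drawn at 0.25, 0.5, 1, 2, 4, 8 and 24 h, and plasma was analysed by LC-MS/MS on a BEH phenyl column with a formic acid water/acetonitrile mobile phase.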

MDA-MB-231 = test: Effect on total STAT3 level in human MDA-MB-231 cells at 0.3 to 3 uM measured after 3 hrs by Western blot analysis; format: functional, cell-based; details: dose 0.3-3 µM
Summary of the method: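 Breast cancer cells were treated with vehicle (0.1% DMSO) or compound, then lysed in RIPA with PMSF and phosphatase inhibitors. 20–50 μg protein was run on 8 or 12% SDS-PAGE, blotted to PVDF, blocked in 5% BSA, probed with primary antibodies overnight at 4 °C, then HRP secondaries, with ECL detection.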

Breast cancer cell line = test: Antitumor activity against patient-derived breast cancer cells xenografted in NOD/SCID mouse assessed as reduction in Mcl-1 expression at 5 to 15 mg/kg, iv administered once daily for 20 days by Western blotting analysis; format: functional, organism-based; details: Homo sapiens, dose 5-15 mg/kg, time 20.0 day
[3] = target: T1, Signal transducer and activator of transcription 3 (Homo sapiens, UniProt P40763); test: Inhibition of STAT3 in human HCC70 cells assessed as downregulation of Mcl-1 expression at 0.3 to 3 uM after 24 hrs by western blot analysis; format: cell-based; details: dose 0.3-3 µM
Summary of the method: (§1)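 TNBC cells given vehicle (0.1% DMSO) or graded compound levels for 24 h, lysed in RIPA with PMSF and phosphatase inhibitors. BCA-quantified lysate (20–50 µg) run on SDS-PAGE, transferred to PVDF, blocked in 5% BSA. Probed overnight at 4 °C for Bcl-xL, Mcl-1 and c-Myc, with β-actin. HRP secondary, ECL detection. Three independent experiments.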

[4] = Toxicity in NOD/SCID mouse xenografted with patient-derived breast cancer cells assessed as morphological change in lung at 5 to 15 mg/kg, […] once daily for 20 days by HE staining based assay; format: organism-based; details: in vivo, iv, dose 5-15 mg/kg, time 20 day
Summary of the method: (§2)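 Female NOD-SCID mice implanted subcutaneously in the flank with about 2 mm³ TNBC PDX fragments. At about 100 mm³ tumour volume, randomised n=6/group: vehicle (PBS with 15% Cremophor EL), 5 or 15 mg/kg intraperitoneally daily. Killed at day 20; heart, liver, spleen, lung and kidney collected for morphological examination.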

[5] = target: T1, Signal transducer and activator of transcription 3; test: Inhibition of STAT3 DNA binding in human MDA-MB-468 cells at 0.3 to 1 uM after 3 hrs by EMSA analysis; format: cell-based; details: dose 0.3-1 µM
Summary of the method: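 Cells exposed to vehicle or compound for 3 h. Nuclear extracts prepared and BCA-quantified. Nuclear protein (8–10 µg) incubated with biotinylated STAT3 or STAT5 probe, resolved on 6% native polyacrylamide gel, transferred to nylon membrane and detected with a gel-shift kit.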

MDA231-LM2-4175 [6] = test: Antitumor activity against human MDA231-LM2-4175 cells xenografted in mouse assessed as reduction in pY705-STAT3 expression at 5 to 15 mg/kg, iv administered once daily for 20 days by Western blotting analysis; format: functional, organism-based; details: dose 5-15 mg/kg, time 20.0 day
[7] = target: T1, Signal transducer and activator of transcription 3; test: Inhibition of STAT3 in human MDA231-LM2-4175 cells assessed as downregulation of Bcl-xL expression at 0.3 to 3 uM after 24 hrs by western blot analysis; format: cell-based; details: dose 0.3-3 µM; summary of the method: as §1
[8] = Toxicity in mouse xenografted with human MDA-MB-231-4175 cells assessed as morphological change in liver at 5 to 15 mg/kg, […] once daily for 20 days by HE staining based assay; format: organism-based; details: in vivo, iv, dose 5-15 mg/kg, time 20 day
Summary of the method: as §2, with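 “aged 4–5 weeks, given 2×10^6–3×10^6 MDA-MB-231-4175 cells” for “implanted”, “flank.” for “flank with about 2 mm³ TNBC PDX fragments.”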

[9] = Toxicity in NOD/SCID mouse xenografted with patient-derived breast cancer cells assessed as change in body weight at 5 to 15 mg/kg, ip administered once daily for 20 days; details: in vivo, 480 h
[10] = Induction of apoptosis in human MDA231-LM2-4175 cells assessed as early apoptotic cells at 3 uM after 48 hrs by Annexin-V-FITC/propidium iodide staining based flow cytometric analysis (reference value: 2.49%); format: functional
[11] = Induction of apoptosis in human MDA231-LM2-4175 cells assessed as late apoptotic cells at 3 uM after 48 hrs by Annexin-V-FITC/propidium iodide staining based flow cytometric analysis (reference value: 2.60%); format: functional
MDA231-LM2-4175 [12] = test: Induction of apoptosis in human MDA231-LM2-4175 cells assessed as increase in PARP cleavage at 1 uM after 48 hrs by Western blot analysis; format: functional, cell-based
Summary of the method: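 Breast cancer cells given vehicle (0.1% DMSO) or compound, then lysed in RIPA buffer with PMSF and phosphatase inhibitors. BCA-quantified lysate (20–50 µg) run on 8 or 12% SDS-PAGE and transferred to PVDF. Blocked in 5% BSA, probed overnight at 4 °C for PARP and cleaved caspase-7, HRP secondary, ECL detection. β-actin as loading control.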

[13] = Induction of apoptosis in human MDA231-LM2-4175 cells assessed as necrotic cells at 3 uM after 48 hrs by Annexin-V-FITC/propidium iodide staining based flow cytometric analysis (reference value: 0.531%); format: functional
[14] = Toxicity in mouse xenografted with human MDA-MB-231-4175 cells assessed as body weight loss at 5 to 15 mg/kg, […] once daily for 20 days; format: organism-based; details: in vivo, iv, dose 5-15 mg/kg, time 20 day
Summary of the method: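 Female NOD-SCID mice aged 4–5 weeks, given 2×10^6–3×10^6 MDA-MB-231-4175 cells subcutaneously in the flank. At about 100 mm³ tumour volume, randomised n=6/group to vehicle (PBS with 15% Cremophor EL) or 5 or 15 mg/kg intraperitoneally daily for 20 days. Body weight tracked during treatment.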

MDA-MB-468 = test: Induction of apoptosis in human MDA-MB-468 cells assessed as necrotic cells at 3 uM after 48 hrs by Annexin-V-FITC/propidium iodide staining based flow cytometric analysis (reference value: 0.240%); format: functional

T1 sequence (P40763 whole entry): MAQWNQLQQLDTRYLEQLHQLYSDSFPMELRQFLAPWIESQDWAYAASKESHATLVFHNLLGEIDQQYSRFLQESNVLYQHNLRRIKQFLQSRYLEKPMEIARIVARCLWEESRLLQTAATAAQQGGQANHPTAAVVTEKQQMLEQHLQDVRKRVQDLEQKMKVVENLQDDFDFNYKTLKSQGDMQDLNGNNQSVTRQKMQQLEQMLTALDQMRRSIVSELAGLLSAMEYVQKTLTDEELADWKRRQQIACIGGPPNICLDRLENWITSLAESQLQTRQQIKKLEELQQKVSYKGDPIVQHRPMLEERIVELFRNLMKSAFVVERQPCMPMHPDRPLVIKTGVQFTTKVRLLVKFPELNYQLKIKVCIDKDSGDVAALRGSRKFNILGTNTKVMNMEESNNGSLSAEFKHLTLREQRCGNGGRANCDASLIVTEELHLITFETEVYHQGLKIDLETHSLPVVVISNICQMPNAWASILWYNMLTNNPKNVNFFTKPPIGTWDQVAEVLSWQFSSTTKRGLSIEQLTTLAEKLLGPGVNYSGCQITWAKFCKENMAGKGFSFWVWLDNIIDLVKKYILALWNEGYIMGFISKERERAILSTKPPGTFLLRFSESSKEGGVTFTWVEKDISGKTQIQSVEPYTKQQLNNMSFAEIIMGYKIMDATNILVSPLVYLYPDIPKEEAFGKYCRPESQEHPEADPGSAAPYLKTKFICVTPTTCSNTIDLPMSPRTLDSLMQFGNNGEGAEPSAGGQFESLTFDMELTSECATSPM

SMILES: O=C(Cc1c(-c2ccccc2)nc2ccccn12)Nc1ccc2c(c1)S(=O)(=O)C=C2
- CLH [1]: 87 mL/min/g
- Cmax [2]: 23.8 ng/mL
- Activity (MDA-MB-231): inactive
- Activity (Breast cancer cell line): Active
- inhibition [3]: Active
- Activity [4]: Non-Toxic
- inhibition [5]: Active
- Activity (MDA231-LM2-4175 [6]): Active
- inhibition [7]: Active
- Activity [8]: Non-Toxic
- Activity [9]: Non-Toxic
- Activity [10]: 9.5%
- Activity [11]: 5.71%
- Activity (MDA231-LM2-4175 [12]): Active
- Activity [13]: 1.37%
- Activity [14]: Non-Toxic
- Activity (MDA-MB-468): 1.33%
